Among the data in ChEMBL document CHEMBL4190282, “The Conjugated Double Bond of Coniferyl Aldehyde Is Essential for Heat Shock Factor 1 Mediated Cytotoprotection” (J Nat Prod, 2017) are Activity values, retold here.

Active and inactive are the calls of the source. No cut-off for these calls is given here.

For data set [1], the target named is T1, Heat shock factor protein 1 (Homo sapiens) (UniProt Q00613).
T1 sequence (whole entry): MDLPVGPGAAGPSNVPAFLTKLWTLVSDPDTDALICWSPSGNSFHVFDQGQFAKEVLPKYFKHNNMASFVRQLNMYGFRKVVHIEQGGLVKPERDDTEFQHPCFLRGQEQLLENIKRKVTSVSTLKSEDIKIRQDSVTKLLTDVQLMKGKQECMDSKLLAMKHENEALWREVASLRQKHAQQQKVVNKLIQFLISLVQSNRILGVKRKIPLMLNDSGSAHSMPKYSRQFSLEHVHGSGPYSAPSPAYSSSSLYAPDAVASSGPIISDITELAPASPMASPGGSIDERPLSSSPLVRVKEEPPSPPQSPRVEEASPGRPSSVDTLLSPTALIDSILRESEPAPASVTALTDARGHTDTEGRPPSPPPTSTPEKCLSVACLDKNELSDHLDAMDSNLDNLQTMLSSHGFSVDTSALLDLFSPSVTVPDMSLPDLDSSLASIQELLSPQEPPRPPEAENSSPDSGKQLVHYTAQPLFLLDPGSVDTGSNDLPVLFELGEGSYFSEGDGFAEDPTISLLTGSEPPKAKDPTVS
The data set is described as follows: Activation of HSF1 in human NCI-H460 cells expressing pGL4-hsp25 construct assessed as upregulation of hsp25 promoter activity at 10 to 30 uM after 12 hrs by luciferase reporter gene assay. It counts as cell-based. The method in brief: (§1)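 NCI-H460 cells stably carrying hsp25 or hsp70 promoter–luciferase reporters, seeded, treated after 24 h at 10 or 30 μM and harvested 12 h later. Lysate luciferase normalized to β-galactosidase; mean of three independent experiments, fold-change vs negative control.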

The target in data set [2] is T1, Heat shock factor protein 1 (Homo sapiens). The data set is described as follows: Activation of HSF1 in human NCI-H460 cells expressing pGL4-hsp70 construct assessed as upregulation of hsp70 promoter activity at 10 to 30 uM after 12 hrs by luciferase reporter gene assay. It counts as cell-based. The gist of the method:
as §1

The subject of a further data set is NCI-H460. The data set is described as follows: Upregulation of HSF1 protein level in human NCI-H460 cells at 10 to 30 uM after 12 hrs by Western blot analysis. The class given is functional, cell-based. The method in brief:
(§2)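 NCI-H460 cells treated 12 h at 10 or 30 μM; HSF1, HSP27 and HSP70 detected by Western blot.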

Data set [3] concerns the target T1, Heat shock factor protein 1 (Homo sapiens). Nature of the data set: Activation of HSF1 in human NCI-H460 cells assessed as upregulation of HSP25 protein levels at 10 to 30 uM after 12 hrs by Western blot analysis. The class given is cell-based. The gist of the method:
as §2

For data set [4] the target is unchanged. Nature of the data set: Activation of HSF1 in human NCI-H460 cells assessed as upregulation of HSP70 protein levels at 10 to 30 uM after 12 hrs by Western blot analysis. It counts as cell-based. The method in brief:
as §2

For data set [5] the target is unchanged. The data set is described as follows: Activation of HSF1 in human NCI-H460 cells assessed as upregulation of HSP25 protein levels at 1 uM after 12 hrs by Western blot analysis. It counts as cell-based. The gist of the method: (§3)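 Cells were grown to 30% confluence and treated for 12 h. Equal protein amounts were lysed and cleared at 13 000 rpm for 30 min at 4 °C, then boiled in sample buffer for 5 min. Proteins were resolved by 8% or 12% SDS-PAGE and transferred to nitrocellulose. Membranes were blocked in 5% milk/PBST, given primary antibody for 18 h at 4 °C and an HRP secondary, and developed by ECL.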

Data set [6] shares this target. The data set is described as follows: Activation of HSF1 in human NCI-H460 cells assessed as upregulation of HSP70 protein levels at 1 uM after 12 hrs by Western blot analysis. The class given is cell-based. The gist of the method: as §3
In another data set the test system is L132. Nature of the data set: Cytotoxicity against human L-132 cells assessed as reduction in cell viability up to 20 uM after 24 hrs by MTT assay. The class given is cell-based. Particulars: l132, 24 h. The gist of the method:
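L132 cells treated 24 h at indicated doses up to 20 μM. MTT (5 mg/mL in PBS) 4 h at 37 °C, formazan dissolved in DMSO, absorbance at 540 nm converted to cell number via calibration curve. Celastrol positive control.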

Take `COc1cc(CCC=O)ccc1O`: the result (in data set [1]; in data set [2]; in the data set on NCI-H460; in data set [3]; in data set [4]) was inactive.

Turning to `COc1cc(CCCO)ccc1O`, the result (in data set [1]; in data set [2]; with NCI-H460; in data set [3]; in data set [4]) was inactive.

As for `CC1=C(O)C(=O)C=C2C1=CC=C1[C@@]2(C)CC[C@@]2(C)[C@@H]3C[C@](C)(C(=O)O)CC[C@]3(C)CC[C@]12C` [CELASTROL], the result in data set [5] and in data set [6] was Active. In the data set on L132, the Activity result was “Toxic”.
